Test results: ChEMBL document CHEMBL5154945, “Discovery and Optimization of Pyrrolopyrimidine Derivatives as Selective Disruptors of the Perinucleolar Compartment, a Marker of Tumor Progression toward Metastasis” (J Med Chem, 2022)

Experiments:
PC-3M = test: Anticancer activity in human PC-3M cells expressing PTB/GFP fusion protein assessed as perinucleolar compartment disassembly and measured after 24 hrs by Hoechst 33342 staining based microscopic method; type: functional, cell-based; conditions: read-out: IC50
Procedure, shortened: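 Imaged by high-content microscopy. Nuclei with PNC spots ≥3 and >0 scored positive. PNC prevalence % = PNC-positive nuclei/total nuclei ×100, normalized to DMSO (0% activity) and 0% PNC (−100%). IC50 from concentration-response.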

[1] = Cytotoxicity against human PC-3M cells expressing PTB/GFP fusion protein assessed as reduction in ATP level and measured after 24 to 48 hrs by ATPlite luminescence assay; type: toxicity, cell-based
in vitro = conditions: human, PC-3M cells expressing PTB/GFP fusion protein

Which IC50 (PC-3M) does the source give for `CC[C@@]1(O)C(=O)OCc2c1cc1n(c2=O)Cc2cc3ccccc3nc2-1` [CAMPTOTHECIN] here?
Its IC50 is 190 nM.

And the IC50 [1]?
The IC50 was 480 nM.

What about the selectivity ratio (in vitro) of the same compound?
Its selectivity ratio is 2.5.
